IC50, Ratio IC50 and EC50 data for 17 compounds are collected here from ChEMBL document CHEMBL3352013, “The design and synthesis of potent and selective inhibitors of Trypanosoma brucei glycogen synthase kinase 3 for the treatment of human african trypanosomiasis” (J Med Chem, 2014).

The IC50 is the midpoint of a concentration-inhibition curve. Low values mean greater potency, high ones weaker potency. By EC50 is commonly meant the concentration that produces a half-maximal response.

Structures are written as SMILES.

Experiment [1] in a line: Inhibition of Trypanosoma brucei GSK3 using biotinylated GSP2 substrate by flashplate assay. Summed up: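 Radiometric Flashplate assay: 2.5 nM TbGSK3 short, 1 μM biotinylated GSP2, 1 μM ATP plus [γ-33P]-ATP. 10-point titration 30 μM to 0.3 nM final, 1% DMSO. IC50 averaged over two or more experiments; standard GW8510 used for reproducibility (MSR).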
In experiment [2] the target is Glycogen synthase kinase-3 (Homo sapiens, UniProt P49840+P49841). In words: Inhibition of human GSK3 using biotinylated GSP2 substrate by flashplate assay. In kind it is protein assay.
Experiment [3] in a line: Selectivity ratio, ratio of IC50 for human GSK3 to IC50 Trypanosoma brucei GSK3.
The target of experiment [4] is CDK2/Cyclin A2 (Homo sapiens, UniProt P24941). The experiment in a line: Inhibition of human CDK2/cyclin A using Biotin-C6-PKTPKKAKKL substrate. In kind it is protein-complex assay.
A short description of experiment [5]: Selectivity ratio, ratio of IC50 for human CDK2/cyclin A to IC50 for Trypanosoma brucei GSK3.
Experiment [6] deals with Trypanosoma brucei brucei. In words: Trypanocidal activity against bloodstream stage of Trypanosoma brucei brucei assessed as inhibition of proliferation after 72 hrs. In kind it is functional, organism-based. The method, boiled down: (§1)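 Resazurin viability assay: 2 × 10³ cells/well (MRC5 in MEM + 10% FBS; bloodstream-form T. b. brucei in appropriate medium), compounds 50 μM to 0.5 nM, 37 °C, 5% CO₂ for 69 h, then resazurin 50 μM final for further 4 h; fluorescence read. Concentration giving 50% growth inhibition over 72 h; average of two or more experiments.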

Experiment [7] deals with MRC5. In words: Cytotoxicity against human MRC5 cells assessed as growth inhibition after 72 hrs. In kind it is cell-based. To be noted: MRC5, 72 h. The method, boiled down:
as §1

Turning to `COCCNC(=O)c1n[nH]cc1NC(=O)c1c(OC)cccc1OC`, the IC50 in experiment [1] was 0.034 µM; in experiment [2], 0.3 µM; in experiment [4] it was more than 10 µM. Further, the Ratio IC50 in experiment [3] was 8.8; in experiment [5], more than 290. The 50% effective concentration (EC50) in experiment [6] is 43 µM; in experiment [7] it was more than 50 µM.

With `CCc1ccccc1C(=O)Nc1c[nH]nc1C(=O)N[C@H]1CC[C@H](OC)CC1`, the IC50 in experiment [1] is 0.053 µM; in experiment [2], 0.02 µM; in experiment [4], 0.07 µM. In addition, the Ratio IC50 in experiment [3] came to 0.38; in experiment [5], 1.3. Also, the EC50 in experiment [6] was 2.8 µM; in experiment [7] it was 3.4 µM.

For `COc1cccc(OC)c1C(=O)Nc1c[nH]nc1C(=O)NC1CCN(C(=O)OC(C)(C)C)CC1`, the IC50 in experiment [1] was 0.006 µM; in experiment [2], 0.14 µM; in experiment [4], 4.7 µM. In addition, the values for the Ratio IC50 in experiment [3] and in experiment [5] were 23 and 780, respectively. Further, the 50% effective concentration (EC50) was 12 µM in experiment [6] and more than 50 µM in experiment [7].

For the compound `COc1cccc(OC)c1C(=O)Nc1c[nH]nc1C(=O)Nc1ccccc1`, the half-maximal inhibitory concentration (IC50) is 0.006 µM in experiment [1], 0.07 µM in experiment [2] and 4.3 µM in experiment [4]. Moreover, the Ratio IC50 in experiment [3] stood at 12; in experiment [5] it was 720. In addition, the concentration giving a half-maximal response (EC50) is 11.5 µM in experiment [6] and more than 50 µM in experiment [7].

With `COc1cccc(OC)c1C(=O)Nc1c[nH]nc1C(=O)Nc1ccccn1`, the IC50 was 0.32 µM in experiment [1], 0.94 µM in experiment [2] and more than 10 µM in experiment [4]. In addition, the Ratio IC50 in experiment [3] is 2.9; in experiment [5], more than 31. Further, the concentration giving a half-maximal response (EC50) in experiment [6] and in experiment [7] was more than 50 µM each time.

Regarding `CO[C@H]1CC[C@H](NC(=O)c2n[nH]cc2NC(=O)c2c(C)nc3ccccn23)CC1`, the half-inhibitory concentration (IC50) in experiment [1] stood at 0.1 µM; in experiment [2] it was 0.042 µM; in experiment [4] it was 2.2 µM. The Ratio IC50 in experiment [3] is 0.42; in experiment [5], 22. The figures for the EC50 in experiment [6] and in experiment [7] were 2.9 µM and 34 µM, respectively.

Turning to `COc1cccc(OC)c1C(=O)Nc1c[nH]nc1C(=O)NC1CCCCCC1`, the IC50 in experiment [1] was 0.001 µM; in experiment [2], 0.02 µM; in experiment [4], 2 µM. The figures for the Ratio IC50 in experiment [3] and in experiment [5] were 20 and 2000, respectively. The EC50 in experiment [6] came to 4.5 µM; in experiment [7], 42 µM.

Take `COc1cccc(OC)c1C(=O)Nc1c[nH]nc1C(=O)NC1CCC1`: the 50% inhibitory concentration (IC50) in experiment [1] was 0.008 µM; in experiment [2] it was 0.08 µM; in experiment [4], 2.4 µM. Further, the Ratio IC50 worked out at 10 in experiment [3] and 300 in experiment [5]. Moreover, the values for the EC50 in experiment [6] and in experiment [7] were 12 µM and more than 50 µM, respectively.

On to `COC(=O)c1n[nH]cc1NC(=O)c1c(OC)cccc1OC`, for which the IC50 is 0.52 µM in experiment [1], 4.5 µM in experiment [2] and more than 10 µM in experiment [4]. Also, the Ratio IC50 is 8.7 in experiment [3] and more than 19 in experiment [5]. The concentration giving a half-maximal response (EC50) in experiment [6] and in experiment [7] was more than 50 µM in each case.

For `COc1ccccc1CC(=O)Nc1c[nH]nc1C(=O)N[C@H]1CC[C@H](OC)CC1`, the IC50 is 0.5 µM in experiment [1], 0.21 µM in experiment [2] and 0.85 µM in experiment [4]. For the same compound, the Ratio IC50 in experiment [3] stood at 0.42; in experiment [5], 1.7. Moreover, the half-maximal effective concentration (EC50) was determined as 22 µM in experiment [6] and 40 µM in experiment [7].

For `CO[C@H]1CC[C@H](NC(=O)c2n[nH]cc2NC(=O)C2CCOCC2)CC1`, the IC50 in experiment [1] came out at 0.69 µM; in experiment [2] it was 0.008 µM; in experiment [4], 0.38 µM. Moreover, the Ratio IC50 was 0.0012 in experiment [3] and 0.55 in experiment [5]. In addition, the values for the EC50 in experiment [6] and in experiment [7] were 32 µM and more than 50 µM, respectively.

Regarding `COc1cccc(OC)c1C(=O)Nc1c[nH]nc1C(=O)NCc1ncccc1C`, the concentration for half-maximal inhibition (IC50) in experiment [1] is 0.14 µM; in experiment [2], 0.87 µM; in experiment [4], more than 10 µM. Further, the Ratio IC50 in experiment [3] is 6.2; in experiment [5], more than 71. Besides, the EC50 in experiment [6] and in experiment [7] was more than 50 µM in each case.

Take `COc1cccc(OC)c1C(=O)Nc1c[nH]nc1C(=O)NCCCN(C)C`: the IC50 in experiment [1] was 0.33 µM; in experiment [2], 0.47 µM; in experiment [4], more than 10 µM. Also, the Ratio IC50 in experiment [3] was 1.4; in experiment [5] it was more than 30. Moreover, the EC50 in experiment [6] and in experiment [7] was more than 50 µM in each case.

With `CO[C@H]1CC[C@H](NC(=O)c2n[nH]cc2NC(=O)Cc2c(Cl)cccc2Cl)CC1`, the half-maximal inhibitory concentration (IC50) is 0.23 µM in experiment [1], 0.2 µM in experiment [2] and 0.29 µM in experiment [4]. The Ratio IC50 in experiment [3] was 0.87; in experiment [5] it was 1.3. The 50% effective concentration (EC50) in experiment [6] was 7.3 µM; in experiment [7] it was 3.1 µM.

On to `COc1cccc(OC)c1C(=O)Nc1c[nH]nc1C(=O)NCCN1CCCC1`, for which the values for the IC50 in experiment [1], in experiment [2] and in experiment [4] were 0.32 µM, 0.66 µM and more than 10 µM, respectively. In addition, the Ratio IC50 in experiment [3] is 2.1; in experiment [5], more than 31. For the same compound, the EC50 in experiment [6] and in experiment [7] was more than 50 µM each time.

With `CO[C@H]1CC[C@H](NC(=O)c2n[nH]cc2NC(=O)Cc2ccccc2F)CC1`, the IC50 came to 0.39 µM in experiment [1], 0.14 µM in experiment [2] and 0.82 µM in experiment [4]. Also, the values for the Ratio IC50 in experiment [3] and in experiment [5] were 0.35 and 2.1, respectively. Also, the EC50 was 23 µM in experiment [6] and more than 50 µM in experiment [7].

`COc1cccc(OC)c1C(=O)Nc1c[nH]nc1C(=O)NN1CCOCC1`: the IC50 in experiment [1] was 0.081 µM; in experiment [2], 0.45 µM; in experiment [4] it was more than 10 µM. Besides, the figures for the Ratio IC50 in experiment [3] and in experiment [5] were 5.6 and more than 120, respectively. Moreover, the EC50 in experiment [6] was 50 µM; in experiment [7], more than 50 µM.
